In ChEMBL document CHEMBL1156194, “Discovery of a new series of Aurora inhibitors through truncation of GSK1070916” (Bioorg Med Chem Lett, 2010):
The source made the active and inactive calls. The calls are words filed in the database; no cut-off is given here.

Key:
A549 [1] = assay: Cell cycle arrest in human A549 cells assessed as multipolar spindle accumulation at 37 nM after 24 hrs by immunofluorescent staining microscopy; assay type: functional, cell-based
How it was run: (§1)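 A549 tumour cells treated at 12, 37 or 110 nM for 24 h. Cells stained with α-tubulin antibody for mitotic spindles, pericentrin antibodies for centrosomes, and […] for DNA. Mitotic phenotype scored by immunofluorescence.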

A549 [2] = assay: Cell cycle arrest in human A549 cells assessed as multipolar spindle accumulation at 12 nM after 24 hrs by immunofluorescent staining microscopy; assay type: functional, cell-based; how it was run: as §1
[3] = molecular target: T1, Aurora kinase A/Targeting protein for Xklp2 (Homo sapiens, UniProt O14965); assay: Inhibition of human recombinant aurora A/TPX2 complex after 120 mins by IMAP fluorescence polarization assay; assay type: protein-complex assay
T1 sequence (O14965 whole entry): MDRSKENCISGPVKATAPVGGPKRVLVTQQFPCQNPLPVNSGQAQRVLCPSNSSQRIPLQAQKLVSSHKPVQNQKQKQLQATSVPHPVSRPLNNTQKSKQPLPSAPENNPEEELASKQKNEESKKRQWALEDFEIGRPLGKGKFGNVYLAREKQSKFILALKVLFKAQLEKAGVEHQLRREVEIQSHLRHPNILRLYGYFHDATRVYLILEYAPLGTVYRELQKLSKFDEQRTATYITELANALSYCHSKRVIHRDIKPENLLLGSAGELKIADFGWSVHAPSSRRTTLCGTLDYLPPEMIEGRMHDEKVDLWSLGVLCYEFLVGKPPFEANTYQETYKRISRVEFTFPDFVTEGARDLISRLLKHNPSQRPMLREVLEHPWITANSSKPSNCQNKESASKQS
T1 sequence (Q9ULW0 whole entry): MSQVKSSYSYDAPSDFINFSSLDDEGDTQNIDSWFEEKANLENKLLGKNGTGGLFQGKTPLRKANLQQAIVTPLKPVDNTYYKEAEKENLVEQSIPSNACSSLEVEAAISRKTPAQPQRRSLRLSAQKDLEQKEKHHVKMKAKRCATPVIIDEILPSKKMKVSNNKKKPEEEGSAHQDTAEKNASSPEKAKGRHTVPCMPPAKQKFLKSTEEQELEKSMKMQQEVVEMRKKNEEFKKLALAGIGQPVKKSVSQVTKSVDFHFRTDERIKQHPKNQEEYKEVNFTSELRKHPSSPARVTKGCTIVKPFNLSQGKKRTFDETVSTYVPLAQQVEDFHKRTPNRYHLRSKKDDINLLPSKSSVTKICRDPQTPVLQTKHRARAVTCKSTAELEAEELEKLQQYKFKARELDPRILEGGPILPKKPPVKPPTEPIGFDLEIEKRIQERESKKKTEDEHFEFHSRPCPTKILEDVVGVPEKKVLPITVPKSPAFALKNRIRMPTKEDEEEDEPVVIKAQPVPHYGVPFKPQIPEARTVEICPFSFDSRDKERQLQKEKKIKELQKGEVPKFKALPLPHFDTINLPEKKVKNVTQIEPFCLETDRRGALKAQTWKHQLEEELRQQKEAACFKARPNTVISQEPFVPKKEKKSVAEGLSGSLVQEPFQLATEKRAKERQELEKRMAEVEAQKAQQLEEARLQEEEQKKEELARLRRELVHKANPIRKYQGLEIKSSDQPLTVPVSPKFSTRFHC

[4] = molecular target: Aurora kinase B/Inner centromere protein (Homo sapiens, UniProt Q96GD4); assay: Inhibition of human recombinant aurora B/INCENP complex after 120 mins by IMAP fluorescence polarization assay; assay type: protein-complex assay
Aurora kinase B = Aurora kinase B (Homo sapiens, UniProt Q96GD4); assay: Inhibition of aurora B assessed as inhibition of histone H3 phosphorylation by ELISA based cellular mechanistic assay
How it was run: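 Cellular mechanistic assay: ELISA measuring intracellular Aurora B activity through phosphorylation of histone H3, an Aurora B-specific substrate. IC50 values are averages of at least two experiments.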

A549 [5] = assay: Cytotoxicity against human A549 cells in presence of 10% human serum; assay type: functional, cell-based
How it was run: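 A549 cell proliferation assay run in 10% human serum. EC50 values are averages of at least two experiments, in nM.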

A549 [6] = assay: Cell cycle arrest in human A549 cells assessed as sub-2N DNA accumulation at 5 times EC50 after 48 hrs by FACS analysis relative to control; assay type: functional
How it was run: (§2)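 A549 lung tumour cells treated at 5× the compound's EC50 from the cell proliferation assay, alongside a DMSO control. Cell cycle profile read after 48 h by FACS. Values are the percentage of cells with sub-2N, 2N, 2N to 4N, 4N and >4N DNA content.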

A549 [7] = assay: Cell cycle arrest in human A549 cells assessed as 2N DNA accumulation at 5 times EC50 after 48 hrs by FACS analysis relative to control; assay type: functional; how it was run: as §2
A549 [8] = assay: Cell cycle arrest in human A549 cells assessed as 2N to 4N DNA accumulation at 5 times EC50 after 48 hrs by FACS analysis relative to control relative to control; assay type: functional; how it was run: as §2
A549 [9] = assay: Cell cycle arrest in human A549 cells assessed as 4N DNA accumulation at 5 times EC50 after 48 hrs by FACS analysis relative to control; assay type: functional; how it was run: as §2
A549 [10] = assay: Cell cycle arrest in human A549 cells assessed as greater than 4N DNA accumulation at 5 times EC50 after 48 hrs by FACS analysis relative to control; assay type: functional; how it was run: as §2
A549 [11] = assay: Cell cycle arrest in human A549 cells assessed as malformed bipolar and monopolar spindle mixture accumulation at 110 nM after 24 hrs by immunofluorescent staining microscopy; assay type: functional, cell-based; how it was run: as §1
Rattus norvegicus = assay: Dose normalized AUC in po dosed rat; assay type: ADME, organism-based; conditions: in vivo
[12] = Oral bioavailability in rat; assay type: ADME, organism-based; conditions: in vivo
[13] = Blood clearance in po dosed rat; assay type: ADME, organism-based; conditions: whole blood

Chain of Aurora kinase B (Q96GD4 whole entry): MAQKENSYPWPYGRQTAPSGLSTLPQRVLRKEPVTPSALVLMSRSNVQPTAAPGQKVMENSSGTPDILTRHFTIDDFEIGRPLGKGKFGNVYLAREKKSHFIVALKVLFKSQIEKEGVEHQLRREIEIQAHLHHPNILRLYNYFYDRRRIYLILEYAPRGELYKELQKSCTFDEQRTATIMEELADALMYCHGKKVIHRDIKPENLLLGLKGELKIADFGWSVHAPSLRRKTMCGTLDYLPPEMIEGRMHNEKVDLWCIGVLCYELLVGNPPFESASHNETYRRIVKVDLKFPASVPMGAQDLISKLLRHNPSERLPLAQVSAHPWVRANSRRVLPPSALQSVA
Chain of Aurora kinase B/Inner centromere protein (Q96GD4 whole entry): as above
Chain of Aurora kinase B/Inner centromere protein (Q9NQS7 whole entry, further chain): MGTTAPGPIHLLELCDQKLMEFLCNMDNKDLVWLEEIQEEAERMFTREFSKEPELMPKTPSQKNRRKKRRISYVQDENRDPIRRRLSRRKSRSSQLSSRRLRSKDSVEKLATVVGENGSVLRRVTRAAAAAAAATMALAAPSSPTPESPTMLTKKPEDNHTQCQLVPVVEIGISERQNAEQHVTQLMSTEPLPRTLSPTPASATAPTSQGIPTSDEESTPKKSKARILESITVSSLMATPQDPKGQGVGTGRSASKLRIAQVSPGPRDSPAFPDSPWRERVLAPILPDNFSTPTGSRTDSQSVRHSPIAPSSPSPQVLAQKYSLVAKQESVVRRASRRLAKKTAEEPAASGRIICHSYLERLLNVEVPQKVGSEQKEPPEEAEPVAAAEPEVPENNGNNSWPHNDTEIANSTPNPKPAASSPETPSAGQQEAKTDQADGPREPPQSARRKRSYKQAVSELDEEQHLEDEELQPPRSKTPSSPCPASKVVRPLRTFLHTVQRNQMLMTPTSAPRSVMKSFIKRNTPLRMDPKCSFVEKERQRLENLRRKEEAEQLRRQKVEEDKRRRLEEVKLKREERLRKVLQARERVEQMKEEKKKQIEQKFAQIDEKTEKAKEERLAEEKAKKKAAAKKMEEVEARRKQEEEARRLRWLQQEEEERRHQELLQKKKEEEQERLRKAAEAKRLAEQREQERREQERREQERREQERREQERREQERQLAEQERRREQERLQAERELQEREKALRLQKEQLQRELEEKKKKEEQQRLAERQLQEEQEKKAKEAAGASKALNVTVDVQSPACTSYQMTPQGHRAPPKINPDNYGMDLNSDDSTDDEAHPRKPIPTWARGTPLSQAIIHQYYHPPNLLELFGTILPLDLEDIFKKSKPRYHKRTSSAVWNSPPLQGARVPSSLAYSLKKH

Compound | Activity (A549 [1]) | Activity (A549 [2]) | IC50 [3] [nM] | IC50 ([4]; read-out: IC50) [nM] | IC50 (Aurora kinase B) [nM] | EC50 (A549 [5]) [nM] | Activity (A549 [6]) [%] | Activity (A549 [7]) [%] | Activity (A549 [8]) [%] | Activity (A549 [9]) [%] | Activity (A549 [10]) [%] | Activity (A549 [11]) | AUC (Rattus norvegicus) [ng·h/mL/mg/kg] | bioavailability [12] [%] | CL/F [13] [mL/min/kg] | IC50 ([4]; read-out: pIC50 (converted)) [nM]
CN(C)Cc1ccc(-c2cc3c(-c4cnn(C)c4)c(Cl)cnc3[nH]2)cc1 | Active | Active | 7.9 | 0.61 | 9 | 13 | 27 | 14 | 5 | 40 | 15 | – | – | – | – | –
Cn1cc(-c2ccnc3[nH]ccc23)cn1 | – | – | 982 | 802 | 6160 | 11700 | – | – | – | – | – | – | – | – | – | –
CCn1cc(-c2ccnc3[nH]ccc23)c(-c2ccc(NC(=O)N(C)C)cc2)n1 | – | – | > 10000 | 26 | – | 1530 | – | – | – | – | – | – | – | – | – | –
CN(C)Cc1cccc(-c2cc3c(-c4cnn(C)c4)c(Cl)cnc3[nH]2)c1 | Active | – | 6.2 | 0.51 | 67 | 21 | 34 | 6 | 4 | 26 | 30 | Active | – | – | – | –
CN(C)Cc1ccc(-c2cc3c(-c4cnn(C)c4)ccnc3[nH]2)cc1 | – | – | 76 | 5.9 | 169 | 24 | 30 | 32 | 7 | 29 | 2 | – | 139 | 72 | 86 | –
CN(C)Cc1cccc(-c2cc3c(-c4cnn(C)c4)ccnc3[nH]2)c1 | – | – | 128 | 5.7 | 104 | 134 | 36 | 13 | 4 | 43 | 3 | – | – | – | – | –
c1cc(-c2cn[nH]c2)c2cc[nH]c2n1 | – | – | 584 | 782 | 13400 | 2570 | – | – | – | – | – | – | – | – | – | –
CCn1cc(-c2ccnc3[nH]ccc23)c(-c2ccc(NC(=O)Nc3ccccc3)cc2)n1 | – | – | – | – | – | – | – | – | – | – | – | – | – | – | – | 2
CCn1cc(-c2ccnc3[nH]c(-c4cccc(CN(C)C)c4)cc23)c(-c2ccc(NC(=O)N(C)C)cc2)n1 [GSK-1070916] | – | – | – | 3.2 | 32 | 7 | 21 | 6 | 3 | 23 | 47 | – | – | – | – | –
